High-throughput results: PubChem, several laboratories
Autophagy HCS: autophagy modulation, high-content screen | MEF GFP-LC3 puncta imaging; test concentration mostly 10 µM | calls only at 10 µM (by protocol) | actives 0.98% (n = 190,000);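 active means percentage of spot-positive cells more than 3 SD above its plate mean, without a fluorescence outlier flag or 80% toxicity; inconclusive means no clear call, values can overlap the other calls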;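 further: spot-positive cell cutoff set from DMSO-treated cells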
TNF necrop inh: TNF-alpha cell death inhibition in Jurkat FADD-/- cells | Jurkat FADD-/- TNF necroptosis rescue, ATP luminescence, 24 h; 0 = TNF only, 100 = no-TNF cells | activation (protection from cell death), % at 10 µM | actives 0.068% (n = 220,000) | AID 463075;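 active means activation, meaning protection from cell death, of at least 50% relative to plate controls; inactive means activation below 50%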;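 further: necroptosis triggered by 40 ng/mL TNF-alpha added together with compound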
Furin inh: human furin inhibition | inhibition, % at 20 µM or 30 µM | purified furin, fluorogenic substrate cleavage | actives 0.061% (n = 220,000) | P09958; in the data active means inhibition above about 25%
Dynein transport: blocks dynein driven cargo transport along microtubules | AID 1381 | actives 0.47% (n = 220,000) | z-score, hits read low | 3617.4 mouse cells, GR-EGFP nuclear translocation imaging; test concentration mostly 20 µM; stimulated with dexamethasone, 1 µM; active compounds read low;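 active means plate z-score of nuclear minus cytoplasmic receptor signal below a set negative limit, without overly bright fluorescence or cell loss, cut at about -3.5 in these data, passing the limit was not always enough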;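 further: z-score of nuclear minus cytoplasmic ring GR-EGFP intensity difference per well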
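medium = tetracycline-free induction medium containing charcoal-stripped FBS | also added = 1.0 µM final dexamethasone stimulus | schedule = 48 h induction, 1 h compound, 30 min dex at 37 °C | technique = fixed, Hoechst-stained cells imaged at 10x for EGFP | measure = GR-EGFP nuclear translocation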
L929 necroptosis: L929 zVAD cell death inhibition; L929 zVAD necroptosis rescue, ATP luminescence, 24 h; with zVAD 60 µM; viability rescue, % at 10 µM; actives 0.38% (n = 220,000); AID 1377;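 active means activation, scaled between plate controls, above about 75%, limit read from the data; inactive means activation under that limit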;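 further: 0% = zVAD with DMSO and 100% = DMSO alone without zVAD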
HSV replic up: increases HSV replication in cells; HSV replication augmentation in cells, fold increase; maximum fold increase; actives 0.005% (n = 220,000); in the data active means maximum fold increase above about 1.5; inconclusive means no clear call, values can overlap the other calls; tested in PC3 cells
Numbers without * were called inactive; i = inactive; ? = inconclusive; nt = no result given; + = active, no number. This is a sample that favours compounds with a hit; in the whole collection about 1.8% have one here.

SMILES	Autophagy HCS	TNF necrop inh	Furin inh	Dynein transport	L929 necroptosis	HSV replic up
Cc1cc(C)n(-c2nc3ccccc3c(=O)n2OCC(=O)OCc2ccccc2)n1	+	-12	-14	-0.51	1	nt
C=CCN1C(=O)/C(=C/c2ccc(N(C)C)cc2)S/C1=N\c1nnc(CC)s1	+	2	-9	-3.3	0	nt
CCCCNC(=O)CSc1nc(COc2ccccc2)nc2ccccc12	i	1	-11	1.7	1	i
CCn1c2ccccc2c2cc(/C=N/n3cnnc3)ccc21	+	-15	-18	-0.13	1	i
CC1CCCN(C(=O)CSc2nc3ncccc3[nH]2)C1 (stereo not given)	+	0	-4	0.054	9	i
CC1=C([N+](=O)[O-])C(c2ccccc2)C2=C(N1)c1ccccc1C2=O (stereo not given)	+	-17	1	0.73	-2	i
CC(C)OP(=O)(OC(C)C)C(NC(=O)c1ccccc1Br)C(N)=O (stereo not given)	nt	-1	-9	1.1	-1	i
COc1ccc(CNC[C@@H](CCCCN(C)Cc2ccc(OC)cc2)N2C[C@H](c3ccccc3)N(CCc3ccc(Cl)c(Cl)c3)C(=O)C2=O)cc1	+	-16	-14	4.1	-4	i
CN1c2ccsc2/C(=N/NC(=O)c2c(F)cccc2F)CS1(=O)=O	i	-1	-11	1.5	1	i
O=C1NC(CCc2ccccc2)C(=O)N1Cc1ccc(Br)cc1 (stereo not given)	+	2	-19	-0.63	2	i
S=C(Nc1ccc(Cl)c(Cl)c1)NC1CCN(Cc2ccccc2)CC1	+	-13	-12	nt	2	i
Cc1ccc(Nc2nnc(-c3ccc(N4CCOCC4)c([N+](=O)[O-])c3)c3ccccc23)cc1	i	0	-24	0.19	73	i
CCCCCCOc1ccc(N2C(=O)CC(N3CCN(CCN=CC4C(=O)CC(C)(C)CC4=O)CC3)C2=O)cc1 (stereo not given)	i	1	-15	0.14	2	i
CN(C)c1cccc2c(C=C(C#N)C#N)ccc(N(C)C)c12	i	1	-22	-2.1	0	i
O=C1c2cccc3c(N4CCCCC4)ccc(c23)C(=O)N1c1ccc(O)cc1	+	-3	-21	0.32	-1	?
O=C(Nc1ncc(Cc2ccc(SC(F)F)cc2)s1)c1ccc(OC(F)F)cc1	i	-18	3	0.34	-1	i
CC(C)c1ccc(-n2c(-c3ccccc3)c[n+]3c2CCc2ccccc2-3)cc1	+	-16	-17	0.31	3	i
Cc1cccc2cc(C(c3nnnn3Cc3ccccc3)N3CCCc4ccccc43)c(=O)[nH]c12 (stereo not given)	+	0	-18	1.4	0	i
N#Cc1sc2nc(-c3cccs3)cc(-c3ccc(Cl)cc3)c2c1N	+	-1	-19	1.7	0	i
CC(=O)Nc1ccc(-c2nnn(CC(=O)Nc3ccc4c(c3)OCO4)n2)cc1Cl	+	0	-15	-0.24	2	i
CCOC(=O)c1ccc(N2C(=O)CC(N3CCC(C(N)=O)(N4CCCCC4)CC3)C2=O)cc1 (stereo not given)	+	0	-21	-1.5	0	i
CSc1cccc(NC(=O)c2c(Cl)cnn2C)c1	i	-2	-4	1.9	-1	i
Cc1noc(C)c1C(=O)OCC(=O)C12CC3CC(CC(C3)C1)C2	i	0	-16	0.062	8	i
CN(C)c1oc(-c2ccccc2Cl)nc1C#N	i	0	-17	-0.21	0	nt
COc1ccc(C2=NOC(C(=O)Nc3cccnc3Cl)C2)cc1 (stereo not given)	+	1	-9	0.51	6	i
Cc1ccc(CC2SC(=O)NC2=O)cc1Cl (stereo not given)	i	20	-15	-0.21	84*	i
COc1ccc(CNCCc2ccccc2)cc1OCC(N)=O	i	-2	-28	-0.24	0	i
Cc1ccc(C)c(Sc2ccc(NC(=O)CCl)cc2)c1	i	-10	-3	-4.2*	2	i
CCO[C@@H]1OC(C(=O)O)=C[C@H](C2CC2)[C@H]1CCCO	i	1	-17	0.89	1	i
Cc1ccc(NC2=Nc3ccccc3N3C2=Nc2c(c(C)nn2-c2ccccc2)C3c2ccc(O)c(O)c2)cc1 (stereo not given)	+	-10	-27	-0.61	0	nt
